Laboratory results: ChEMBL document CHEMBL1154352, “Toll-like receptor 7 selective synthetic oligoribonucleotide agonists: synthesis and structure-activity relationship studies” (J Med Chem, 2009)
The source made the active and inactive calls. No cut-off for these calls is given here.

Key:
Homo sapiens [1] = organism: Homo sapiens; experiment: Immunostimulatory activity in human mDC assessed as induction of IFNalpha at 100 ug/ml after 24 hrs; assay type: functional
Outline: (§1)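 Human mDCs isolated from PBMCs by CD19+ B-cell depletion then BDCA1 positive selection; plated at 1 × 10^6 cells/mL, compounds in PBS, 37 °C for 24 h; supernatant cytokines by human Luminex multiplex. Representative of four independent experiments.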

PBMC [2] = experiment: Immunomodulatory activity in human PBMC assessed as induction of MIP1alpha after 24 hrs; assay type: functional, cell-based
Outline: (§2)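 Human PBMCs plated at 5 × 10^6 cells/mL; compounds dissolved in PBS added at various concentrations, 37 °C for 24 h. Supernatant cytokines/chemokines quantified with human Luminex multiplex kit.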

PBMC [3] = experiment: Immunomodulatory activity in human PBMC assessed as induction of IP10 after 24 hrs; assay type: functional, cell-based; outline: as §2
Homo sapiens [4] = organism: Homo sapiens; experiment: Immunostimulatory activity in human pDC assessed as induction of IL6 at 100 ug/ml after 24 hrs; assay type: functional
Outline: (§3)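 Human pDCs plated at 1 × 10^6 cells/mL; compounds in PBS added, 37 °C for 24 h; supernatant cytokines/chemokines by human Luminex multiplex kit.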

Mus musculus = experiment: Immunomodulatory activity in C57BL/6 mouse assessed as induction of IL12 release at 25 mg/kg, sc after 2 hrs by ELISA; assay type: functional, organism-based; design: dose 25 mg/kg
Outline: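 Female C57BL/6 wild-type mice, 5–8 weeks old, n=3; compounds given subcutaneously at 10 or 25 mg/kg. Retro-orbital blood at 2 h; serum cytokines by mouse Luminex multiplex or IL-12 ELISA.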

PBMC [5] = experiment: Immunomodulatory activity in human PBMC assessed as induction of IFNalpha after 24 hrs; assay type: functional, cell-based; outline: as §2
PBMC [6] = experiment: Immunomodulatory activity in human PBMC assessed as induction of IFNalpha at 50 ug/ml after 24 hrs; assay type: functional, cell-based; outline: as §2
Homo sapiens [7] = organism: Homo sapiens; experiment: Immunostimulatory activity in human mDC assessed as induction of IP10 at 100 ug/ml after 24 hrs; assay type: functional; outline: as §1
PBMC [8] = experiment: Immunomodulatory activity in human PBMC assessed as induction of IP10 at 50 ug/ml after 24 hrs; assay type: functional, cell-based; outline: as §2
Homo sapiens [9] = organism: Homo sapiens; experiment: Immunostimulatory activity in human mDC assessed as induction of TNFalpha at 100 ug/ml after 24 hrs; assay type: functional; outline: as §1
PBMC [10] = experiment: Immunomodulatory activity in human PBMC assessed as induction of IL6 at 50 ug/ml after 24 hrs; assay type: functional, cell-based; outline: as §2
PBMC [11] = experiment: Immunomodulatory activity in human PBMC assessed as induction of TNFalpha at 50 ug/ml after 24 hrs; assay type: functional, cell-based; outline: as §2
Homo sapiens [12] = organism: Homo sapiens; experiment: Immunostimulatory activity in human mDC assessed as induction of IL12 at 100 ug/ml after 24 hrs; assay type: functional; outline: as §1
Homo sapiens [13] = organism: Homo sapiens; experiment: Immunostimulatory activity in human pDC assessed as induction of IFNalpha at 100 ug/ml after 24 hrs; assay type: functional; outline: as §3
Homo sapiens [14] = organism: Homo sapiens; experiment: Immunostimulatory activity in human mDC assessed as induction of IL6 at 100 ug/ml after 24 hrs; assay type: functional; outline: as §1
PBMC [15] = experiment: Immunomodulatory activity in human PBMC assessed as induction of MIP1alpha at 50 ug/ml after 24 hrs; assay type: functional, cell-based; outline: as §2
PBMC [16] = experiment: Immunomodulatory activity in human PBMC assessed as induction of IL12 at 50 ug/ml after 24 hrs; assay type: functional, cell-based; outline: as §2
PBMC [17] = experiment: Immunomodulatory activity in human PBMC assessed as induction of IL1-beta at 50 ug/ml after 24 hrs; assay type: functional, cell-based; outline: as §2
[18] = molecular target: T1, Toll-like receptor 7 (Homo sapiens) (UniProt Q9NYK1); experiment: Activation of human TLR7 expressed in HEK293XL assessed as fold induction of NF-kappaB activity at 50 ug/ml after 18 hrs by reporter gene assay relative to control
T1 sequence (whole entry): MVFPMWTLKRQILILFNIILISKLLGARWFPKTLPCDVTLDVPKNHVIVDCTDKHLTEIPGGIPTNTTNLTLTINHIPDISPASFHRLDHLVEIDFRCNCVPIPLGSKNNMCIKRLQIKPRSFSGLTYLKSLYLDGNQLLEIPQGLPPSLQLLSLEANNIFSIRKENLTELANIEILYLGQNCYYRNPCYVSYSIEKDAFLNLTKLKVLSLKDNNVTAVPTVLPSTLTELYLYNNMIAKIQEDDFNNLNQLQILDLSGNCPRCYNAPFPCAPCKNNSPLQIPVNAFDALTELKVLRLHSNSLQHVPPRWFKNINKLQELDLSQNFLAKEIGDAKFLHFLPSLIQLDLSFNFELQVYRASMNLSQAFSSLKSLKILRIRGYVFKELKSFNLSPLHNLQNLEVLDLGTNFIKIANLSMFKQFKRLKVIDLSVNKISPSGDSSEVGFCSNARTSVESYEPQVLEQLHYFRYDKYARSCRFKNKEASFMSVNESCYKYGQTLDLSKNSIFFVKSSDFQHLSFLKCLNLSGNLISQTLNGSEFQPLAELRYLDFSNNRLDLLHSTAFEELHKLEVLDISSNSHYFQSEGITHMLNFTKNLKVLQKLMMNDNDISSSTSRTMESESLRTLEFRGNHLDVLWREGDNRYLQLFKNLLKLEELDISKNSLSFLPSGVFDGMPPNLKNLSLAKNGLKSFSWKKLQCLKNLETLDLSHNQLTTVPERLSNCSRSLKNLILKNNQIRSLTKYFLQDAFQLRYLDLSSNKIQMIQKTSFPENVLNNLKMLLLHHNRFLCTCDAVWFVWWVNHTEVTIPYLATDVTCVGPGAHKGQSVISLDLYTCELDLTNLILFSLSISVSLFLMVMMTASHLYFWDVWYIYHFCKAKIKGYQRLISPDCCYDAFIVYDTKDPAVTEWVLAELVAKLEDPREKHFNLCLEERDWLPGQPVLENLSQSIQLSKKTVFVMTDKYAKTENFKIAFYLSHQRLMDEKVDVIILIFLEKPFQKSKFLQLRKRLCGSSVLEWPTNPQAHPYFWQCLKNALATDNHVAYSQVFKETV
Outline: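 HEK293 cells stably expressing human TLR7 or TLR8, transiently transfected with SEAP reporter plasmid; medium replaced, SIMRA compounds added, 18 h incubation. Supernatant SEAP measured by QuantiBlue; expressed as fold increase in NF-κB activity over PBS control. Tabulated data at 50 μg/mL, representative of three independent experiments.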

Homo sapiens [19] = organism: Homo sapiens; experiment: Immunostimulatory activity in human pDC assessed as induction of IP10 at 100 ug/ml after 24 hrs; assay type: functional; outline: as §3
PBMC [20] = experiment: Immunomodulatory activity in human PBMC assessed as induction of IL6 after 24 hrs; assay type: functional, cell-based; outline: as §2
PBMC [21] = experiment: Immunomodulatory activity in human PBMC assessed as induction of MCP1 at 50 ug/ml after 24 hrs; assay type: functional, cell-based; outline: as §2
Homo sapiens [22] = organism: Homo sapiens; experiment: Ratio of human TLR7 activity to human TLR8 activity
Outline: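 TLR7/TLR8 ratio computed from fold NF-κB (SEAP reporter) activation in HEK293 cells stably expressing human TLR7 versus TLR8, compounds at 50 μg/mL, 18 h exposure; representative of three independent experiments.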

PBMC [23] = experiment: Immunomodulatory activity in human PBMC assessed as induction of MIP1beta at 50 ug/ml after 24 hrs; assay type: functional, cell-based; outline: as §2
PBMC [24] = experiment: Immunomodulatory activity in human PBMC assessed as induction of IL10 after 24 hrs; assay type: functional, cell-based; outline: as §2

fold change (FC) [18] | Structure (SMILES) | Activity (Homo sapiens [1]) | Activity (PBMC [2]) | Activity (PBMC [3]) | Activity (Homo sapiens [4]) | Activity (Mus musculus) | Activity (PBMC [5]) | Activity (PBMC [6]) | Activity (Homo sapiens [7]) | Activity (PBMC [8]) | Activity (Homo sapiens [9]) | Activity (PBMC [10]) | Activity (PBMC [11]) | Activity (Homo sapiens [12]) | Activity (Homo sapiens [13]) | Activity (Homo sapiens [14]) | Activity (PBMC [15]) | Activity (PBMC [16]) | Activity (PBMC [17]) | Activity (Homo sapiens [19]) | other results
21.5 | Nc1ccn([C@@H]2O[C@H](COP(=O)(S)O[C@H]3[C@@H](O)[C@H](n4cnc5c(N)ncnc54)O[C@@H]3COP(=O)(S)O[C@H]3[C@@H](O)[C@H](n4cnc5c(N)ncnc54)O[C@@H]3CO)[C@@H](OP(=O)(S)OC[C@H]3O[C@@H](n4ccc(=O)[nH]c4=O)[C@H](O)[C@@H]3OP(=O)(S)OC[C@H]3O[C@@H](n4ccc5c(=O)[nH]c(N)nc54)[C@H](O)[C@@H]3OP(=O)(S)OC[C@H]3O[C@@H](n4cnc5c(N)ncnc54)[C@H](O)[C@@H]3OP(=O)(S)OC[C@H]3O[C@@H](n4ccc(N)nc4=O)[C@H](O)[C@@H]3OP(=O)(S)OC[C@H]3O[C@@H](n4ccc5c(=O)[nH]c(N)nc54)[C@H](O)[C@@H]3OP(=O)(S)OC[C@H]3O[C@@H](n4ccc(N)nc4=O)[C@H](O)[C@@H]3OP(=O)(S)OC[C@H]3O[C@@H](n4ccc(=O)[nH]c4=O)[C@H](O)[C@@H]3OP(=O)(S)OC[C@H]3O[C@@H](n4ccc(=O)[nH]c4=O)[C@H](O)[C@@H]3OP(=O)(S)OCC(O)COP(=O)(S)O[C@H]3[C@@H](O)[C@H](n4ccc(=O)[nH]c4=O)O[C@@H]3COP(=O)(S)O[C@H]3[C@@H](O)[C@H](n4ccc(=O)[nH]c4=O)O[C@@H]3COP(=O)(S)O[C@H]3[C@@H](O)[C@H](n4ccc(N)nc4=O)O[C@@H]3COP(=O)(S)O[C@H]3[C@@H](O)[C@H](n4ccc5c(=O)[nH]c(N)nc54)O[C@@H]3COP(=O)(S)O[C@H]3[C@@H](O)[C@H](n4ccc(N)nc4=O)O[C@@H]3COP(=O)(S)O[C@H]3[C@@H](O)[C@H](n4cnc5c(N)ncnc54)O[C@@H]3COP(=O)(S)O[C@H]3[C@@H](O)[C@H](n4ccc5c(=O)[nH]c(N)nc54)O[C@@H]3COP(=O)(S)O[C@H]3[C@@H](O)[C@H](n4ccc(=O)[nH]c4=O)O[C@@H]3COP(=O)(S)O[C@H]3[C@@H](O)[C@H](n4ccc(N)nc4=O)O[C@@H]3COP(=O)(S)O[C@H]3[C@@H](O)[C@H](n4cnc5c(N)ncnc54)O[C@@H]3COP(=O)(S)O[C@H]3[C@@H](O)[C@H](n4cnc5c(N)ncnc54)O[C@@H]3CO)[C@H]2O)c(=O)n1 (stereo not given in full) | Active | Dose-dependent effect | Dose-dependent effect | Active | Active | Dose-dependent effect | 434 pg/mL | Active | 1020 pg/mL | Active | 791 pg/mL | 39 pg/mL | Active | Active | Active | 2200 pg/mL | 223 pg/mL | 47 pg/mL | Active | Activity (PBMC [20]): Dose-dependent effect; Activity (PBMC [21]): 42100 pg/mL; Ratio (Homo sapiens [22]): 53.8; Activity (PBMC [23]): 5880 pg/mL; Activity (PBMC [24]): Dose-dependent effect
20.9 | Nc1ccn([C@@H]2O[C@H](COP(=O)(S)O[C@H]3[C@@H](O)[C@H](n4cnc5c(N)ncnc54)O[C@@H]3COP(=O)(S)O[C@H]3[C@@H](O)[C@H](n4ccc5c(=O)[nH]c(N)nc54)O[C@@H]3COP(=O)(S)O[C@H]3[C@@H](O)[C@H](n4ccc(=O)[nH]c4=O)O[C@@H]3COP(=O)(S)O[C@H]3[C@@H](O)[C@H](n4ccc(=O)[nH]c4=O)O[C@@H]3COP(=O)(S)O[C@H]3[C@@H](O)[C@H](n4cnc5c(N)ncnc54)O[C@@H]3COP(=O)(S)O[C@H]3[C@@H](O)[C@H](n4cnc5c(N)ncnc54)O[C@@H]3CO)[C@@H](OP(=O)(S)OC[C@H]3O[C@@H](n4ccc5c(=O)[nH]c(N)nc54)[C@H](O)[C@@H]3OP(=O)(S)OC[C@H]3O[C@@H](n4ccc(N)nc4=O)[C@H](O)[C@@H]3OP(=O)(S)OC[C@H]3O[C@@H](n4ccc(=O)[nH]c4=O)[C@H](O)[C@@H]3OP(=O)(S)OC[C@H]3O[C@@H](n4ccc(=O)[nH]c4=O)[C@H](O)[C@@H]3OP(=O)(S)OCC(O)COP(=O)(S)O[C@H]3[C@@H](O)[C@H](n4ccc(=O)[nH]c4=O)O[C@@H]3COP(=O)(S)O[C@H]3[C@@H](O)[C@H](n4ccc(=O)[nH]c4=O)O[C@@H]3COP(=O)(S)O[C@H]3[C@@H](O)[C@H](n4ccc(N)nc4=O)O[C@@H]3COP(=O)(S)O[C@H]3[C@@H](O)[C@H](n4ccc5c(=O)[nH]c(N)nc54)O[C@@H]3COP(=O)(S)O[C@H]3[C@@H](O)[C@H](n4ccc(N)nc4=O)O[C@@H]3COP(=O)(S)O[C@H]3[C@@H](O)[C@H](n4cnc5c(N)ncnc54)O[C@@H]3COP(=O)(S)O[C@H]3[C@@H](O)[C@H](n4ccc5c(=O)[nH]c(N)nc54)O[C@@H]3COP(=O)(S)O[C@H]3[C@@H](O)[C@H](n4ccc(=O)[nH]c4=O)O[C@@H]3COP(=O)(S)O[C@H]3[C@@H](O)[C@H](n4ccc(=O)[nH]c4=O)O[C@@H]3COP(=O)(S)O[C@H]3[C@@H](O)[C@H](n4cnc5c(N)ncnc54)O[C@@H]3COP(=O)(S)O[C@H]3[C@@H](O)[C@H](n4cnc5c(N)ncnc54)O[C@@H]3CO)[C@H]2O)c(=O)n1 (stereo not given in full) | Active | Dose-dependent effect | Dose-dependent effect | Active | Active | Dose-dependent effect | 149 pg/mL | Active | 453 pg/mL | Active | 1750 pg/mL | 104 pg/mL | Active | Active | Active | 2230 pg/mL | 320 pg/mL | 117 pg/mL | Active | Activity (PBMC [20]): Dose-dependent effect; Activity (PBMC [21]): 49600 pg/mL; Ratio (Homo sapiens [22]): 69.7; Activity (PBMC [23]): 5500 pg/mL; Activity (PBMC [24]): Dose-dependent effect
